Shown is part of a subset that was picked to be rich in hits.
GASC1 inh = inhibitors of GASC-1 (KDM4C) histone demethylase, primary screen, biochemical, single concentration HTS; GST-KDM4C 2-372, H3K9me3 peptide, LANCE TR-FRET; inhibition, % at 12.5 µM; 96,000 compounds, 0.15% hits;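 active = mean replicate inhibition above about 25%, with at least 55% of replicates also reaching it, limit read from the data, passing the limit was not always enough; inconclusive = only one of those two conditions met; inactive = neither condition met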
Target sequence (Q9H3R0 2-372 limits assumed): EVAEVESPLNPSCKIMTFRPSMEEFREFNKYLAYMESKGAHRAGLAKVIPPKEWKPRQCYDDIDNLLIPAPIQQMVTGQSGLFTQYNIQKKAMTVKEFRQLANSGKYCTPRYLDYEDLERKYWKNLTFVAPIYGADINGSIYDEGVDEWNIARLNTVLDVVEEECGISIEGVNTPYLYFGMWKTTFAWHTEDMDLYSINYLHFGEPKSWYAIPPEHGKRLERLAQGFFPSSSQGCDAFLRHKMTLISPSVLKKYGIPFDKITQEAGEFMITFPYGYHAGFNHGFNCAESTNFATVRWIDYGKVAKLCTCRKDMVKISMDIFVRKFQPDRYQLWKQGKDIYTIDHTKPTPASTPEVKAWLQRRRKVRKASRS
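material = GST-tagged GASC-1 (JMJD2C) catalytic fragment, aa 2-372 | amount = enzyme final amount 10 nM | medium = HEPES buffer, pH 7.5, plus ascorbate | also added = H3K9me3 peptide substrate, Fe(II), 2-oxoglutarate | dosing = single dose | times = 30 min demethylation and 1 h detection at room temperature | detection = LANCE TR-FRET | read-out basis = Fall in 671/618 emission ratio as inhibition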
T cruzi growth-1 = T. cruzi intracellular proliferation inhibitors, primary screen, cell-based, beta-gal Tulahuen parasites, NIH3T3 host, luminescence; T. cruzi beta-gal in NIH3T3, GalScreen luminescence, 90 h; 77,000 compounds, 5.9% hits; inhibition, % at 8.34 µM;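 active = mean inhibition above about 93%, with at least 55% of replicates each passing it, limit read from the data, passing the limit was not always enough; inconclusive = only one of those two conditions holds; inactive = neither condition holds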
IDH1 mut inh = inhibitors of IDH1 R132H reductase, primary screen, biochemical, plate reader, single point; Isocitrate dehydrogenase [NADP] cytoplasmic (Homo sapiens), O75874; diaphorase/resazurin fluorescence, 60 min; inhibition, % at 10 µM; 70,000 compounds, 0.18% hits; in the data active = inhibition above about 34%; inconclusive = no clear call, values can overlap the other calls; inactive = below about 11%
T cruzi growth-2 = T. cruzi intracellular proliferation inhibitors, confirmation, cell-based, NIH3T3 host, beta-gal parasite, luminescence, cherry-pick; T. cruzi beta-gal in NIH3T3, GalScreen luminescence, 90 h; shares compounds with T cruzi growth-1; AID 651739, 2012; inhibition, % at 8.35 µM; 5,600 compounds, 72% hits;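 active = mean replicate inhibition above about 95% and at least 55% of replicates individually reaching it, limit read from the data; inconclusive = only one of the two criteria is met; inactive = neither criterion is met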
T cruzi growth-3 = inhibitors of intracellular T. cruzi replication, confirmation, NIH3T3 host cells, beta-gal parasites, cherry-pick, set 2; shares compounds with T cruzi growth-1; T. cruzi beta-gal in NIH3T3, GalScreen luminescence, 90 h; inhibition, % at 2.09 µM; 5,600 compounds, 21% hits;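 active = mean inhibition above about 95%, with at least 55% of replicates also reaching it, limit read from the data; inconclusive = meets just one of the two conditions; inactive = meets neither condition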
NIH3T3 tox = cytotoxicity in mouse NIH/3T3 fibroblasts, confirmation, cytotoxicity control for T. cruzi proliferation inhibitor project, cell-based, cherry-pick, single point | NIH/3T3 viability, CellTiter-Glo ATP luminescence, 90 h | 5,600 compounds, 14% hits | shares compounds with T cruzi growth-1 | cytotoxicity (signal decrease), % at 8.35 µM | AID 651742, 2012;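 active = mean signal decrease across replicates above about 35% based on untreated-well scatter, with enough replicates individually passing, limit read from the data; inconclusive = no rule stated though some were filed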
3T3 cytotox 2 = NIH/3T3 fibroblast cytotoxicity, confirmation, cytotoxicity control, cell-based, cherry-pick, single point, set 2; shares compounds with T cruzi growth-1; NIH/3T3 viability, CellTiter-Glo ATP luminescence, 90 h; inhibition, % at 24.9 µM; 5,600 compounds, 56% hits; AID 651744, 2012;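 active = mean loss of cell viability signal at or above a set limit, and enough replicates individually reaching it; inconclusive = meets only the mean limit or only the replicate share; inactive = meets neither condition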
Hits are given with their value; . = inactive; ? = inconclusive; / = no result shown.

SMILES | GASC1 inh | T cruzi growth-1 | IDH1 mut inh | T cruzi growth-2 | T cruzi growth-3 | NIH3T3 tox | 3T3 cytotox 2
CC(C)(C)OC(=O)CC[C@@]12N=C(c3ccc(OCCCO)cc3)O[C@@H]1c1ccccc1CN(CCS(=O)(=O)c1ccccc1)C2=O | / | / | . | / | / | / | /
C[C@@H]1CN([C@H](C)CO)C(=O)c2cccc(NC(=O)c3ccncc3)c2O[C@@H]1CN(C)Cc1ccc(C(=O)Nc2ccccc2N)cc1 | . | 90 | . | 103 | . | . | 33
C[C@H](CO)N1C[C@H](C)[C@@H](CN(C)C)Oc2cc(-c3ccccc3F)ccc2S1(=O)=O | . | . | . | / | / | / | /
CO[C@@H]1CN(C)C(=O)c2cc(NS(=O)(=O)c3cccc(F)c3)ccc2OC[C@H](C)N(Cc2cc(F)ccc2F)C[C@H]1C | . | . | . | / | / | / | /
COc1ccc(C#Cc2ccc3c(c2)[C@H]2[C@H](CCN2C(=O)c2ccncc2)[C@H](CO)N3)cc1 | . | 101 | / | 107 | . | . | 38
CO[C@@H]1CN(C)C(=O)c2cc(NS(=O)(=O)c3cccc(F)c3)ccc2OC[C@H](C)N(Cc2cc(F)ccc2F)C[C@@H]1C | . | . | . | / | / | / | /
C[C@@H]1CCCCO[C@@H](CN(C)C(=O)Nc2ccc3c(c2)OCO3)[C@H](C)CN([C@H](C)CO)C(=O)c2cc(NC(=O)Nc3cccc4ccccc34)ccc2O1 | . | / | . | / | / | / | /
C[C@@H]1CN([C@H](C)CO)C(=O)c2cc(NS(=O)(=O)c3ccc(F)cc3)ccc2O[C@@H]1CN(C)Cc1ccc(-c2ccccc2)cc1 | . | . | . | / | / | / | /
COc1ccc2c3c([nH]c2c1)[C@@H](CO)N(C(=O)c1cccnc1)CC31CCN(C(=O)NC(C)C)CC1 | . | / | / | / | / | / | /
CC(C)CC#Cc1ccc2c(c1)O[C@@H](CN(C)C(=O)Cc1ccccc1)[C@@H](C)CN([C@H](C)CO)S2(=O)=O | . | 127.0 | . | 98.2 | 112.5 | . | 103.3
O=C(C[C@H]1CC[C@@H]2[C@H](COC[C@H](O)CN2Cc2ccc(Oc3ccccc3)cc2)O1)Nc1nccs1 | . | 133.1 | / | 103.1 | . | . | 52.3
C/C=C/c1ccccc1[C@@H]1[C@@H](CO)N(c2ncc(CC)s2)[C@H]1C#N | . | / | / | / | / | / | /
COc1ccc(S(=O)(=O)Nc2ccc3c(c2)C(=O)N([C@H](C)CO)C[C@@H](C)[C@H](CN(C)S(=O)(=O)c2ccc(OC)cc2)OCCCC[C@H](C)O3)cc1 | . | 99.8 | . | 107.4 | . | . | .
CN(C)c1ccc2c(c1)[C@H]1C[C@@H](CC(=O)N3CCc4ccccc4C3)O[C@@H](CO)[C@H]1O2 | . | . | . | / | / | / | /
CCc1ccc(CCC(=O)Nc2cc(Cl)ccc2Cl)o1 | / | / | . | / | / | / | /
COc1ccccc1CNC(=O)C[C@@H]1C[C@@H]2c3cc(NC(=O)Nc4ccc(C(F)(F)F)cc4)ccc3O[C@@H]2[C@H](CO)O1 | . | 125.4 | . | 111.4 | . | . | .
Cc1ccc(S(=O)(=O)Nc2ccc3c(c2)CC(=O)N([C@H](C)CO)C[C@@H](C)[C@H](CN(C)C(=O)Nc2ccc(C(F)(F)F)cc2)O3)cc1 | . | . | . | / | / | / | /
CCOC(=O)c1ccccc1NC(=O)CN1C(=O)c2cccc3cccc1c23 | / | / | . | / | / | / | /
C[C@@H]1CN([C@H](C)CO)S(=O)(=O)c2ccc(C#Cc3ccccc3F)cc2O[C@H]1CN(C)C(=O)Cc1ccccc1 | . | 122 | . | 103 | . | . | 104
CCCC#Cc1ccc([C@H]2[C@@H](CO)N3CCCCN(Cc4ccncc4)C[C@H]23)cc1 | . | . | / | / | / | / | /
O=C(NC1Cc2ccccc2C1)[C@H]1[C@H](CO)[C@H]2Cn3c(ccc(C4=CCCCC4)c3=O)[C@@H]1N2CC1CC1 | . | . | / | / | / | / | /
O=C(OC1C(c2c(O)cc(O)c(C(=O)c3ccc(O)cc3)c2O)OC(CO)C(O)C1O)c1cc(O)c(O)c(O)c1 (stereo not given) | / | / | . | / | / | / | /
Cc1ccc(-c2ccc3c(c2)O[C@@H](CN(C)Cc2ccncc2)[C@H](C)CN([C@@H](C)CO)S3(=O)=O)cc1 | . | 122.6 | . | 98.1 | . | 64.5 | 100.2
COCC(=O)N1CCCCN2[C@H](CO)[C@@H](c3ccc(-c4ccc(C)cc4)cc3)[C@H]2C1 | . | . | / | / | / | / | /
COc1ccccc1-c1ccc2c(c1)O[C@@H](CN(C)C)[C@H](C)CN([C@@H](C)CO)S2(=O)=O | . | . | . | / | / | / | /
SMILES | GASC1 inh | T cruzi growth-1 | IDH1 mut inh | T cruzi growth-2 | T cruzi growth-3 | NIH3T3 tox | 3T3 cytotox 2
COc1ccc(NC(=O)Nc2ccc3c(c2)C(=O)N([C@@H](C)CO)C[C@@H](C)[C@@H](CN(C)C(=O)Nc2ccc(C(F)(F)F)cc2)OCCCC[C@@H](C)O3)cc1 | . | ? | / | 101 | 107 | . | .
CCCC(=O)Nc1ccc2c(c1)OC[C@@H](C)N(C(=O)c1ccncc1)C[C@@H](C)[C@H](OC)CN(C)C2=O | . | . | . | / | / | / | /
C[C@@H]1CN([C@H](C)CO)S(=O)(=O)c2ccc(Br)cc2O[C@@H]1CN(C)Cc1ccccc1 | . | . | . | / | / | / | /
C[C@@H]1CCCCO[C@@H](CN(C)S(=O)(=O)c2ccccc2)[C@H](C)CN([C@H](C)CO)C(=O)c2cc(NC(=O)Nc3ccccc3)ccc2O1 | . | . | . | / | / | / | /
CCCC(=O)N1CC2(CCN(C(=O)Nc3cccc(F)c3)CC2)c2c(n(C)c3cc(OC)ccc23)[C@H]1CO | . | / | / | / | / | / | /
CCS(=O)(=O)N1CCCCN2[C@H](CO)[C@@H](c3ccc(-c4ccccc4F)cc3)[C@H]2C1 | . | . | / | / | / | / | /
C[C@@H]1CN([C@H](C)CO)S(=O)(=O)c2ccc(C3=CCCC3)cc2O[C@H]1CN(C)C(=O)C1CCCCC1 | . | . | / | / | / | / | /
Nc1nc(SCC(=O)Nc2ccccc2C(F)(F)F)n[nH]1 | / | / | . | / | / | / | /
O=C(NO)c1cccc(C(=O)N/N=C/c2ccc(Oc3ccccc3)cc2)c1 | / | / | . | / | / | / | /

Screening data as filed in PubChem.
